Measured values taken from ChEMBL document CHEMBL1151458, “Comparative analysis of the bactericidal activities of amphibian peptide analogues against multidrug-resistant nosocomial bacterial strains” (2008).
Active and inactive are the calls of the source. The calls are words filed in the database; no cut-off is given here.

Key:
Staphylococcus aureus [1] = test: Bactericidal activity against Staphylococcus aureus isolate 2 with AMC-AMP-CIP-ERY-GEN-LVX-OXA-RIF-TET resistance phenotype assessed as concentration required for >= 3 log10 CFU/ml reduction in viable bacteria in sodium phosphate buffer at pH 7.4 after 1.5 hrs by liquid microdilution assay; assay type: functional
Summary of the method: (§1)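 Clinical multidrug-resistant isolates grown to mid-log in tryptone soy broth and stored frozen. Exponential cells resuspended in 10 mM sodium phosphate buffer, pH 7.4, at 1 × 10^7 CFU/ml; 10 μl incubated with graded peptide concentrations in 100 μl at 37°C for 1.5 h. Plated on tryptone soy agar, CFU read after 24 h at 37°C. Peptide stocks in 20% ethanol.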

Staphylococcus aureus [2] = test: Bactericidal activity against Staphylococcus aureus isolate 1 with AMC-AMP-CIP-ERY-GEN-OXA-RIF resistance phenotype assessed as concentration required for >= 3 log10 CFU/ml reduction in viable bacteria in 20% heat-inactivated human serum after 1.5 hrs by liquid microdilution assay; assay type: functional
Summary of the method: (§2)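 The buffer microdilution kill assay (1 × 10^7 CFU/ml mid-log cells, 10 μl in 100 μl, 37°C, 1.5 h, CFU on tryptone soy agar after 24 h) with serum added to 20% or 40% final. Serum was pooled from five healthy donors, clotted at room temperature, spun at 300 × g and heat-inactivated at 56°C for 30 min.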

Pseudomonas aeruginosa [3] = test: Bactericidal activity against Pseudomonas aeruginosa isolate 3 with AMP-CFZ-CTX-CIP-GEN-IPM-LVX-SXT-TET-TOB resistance phenotype assessed as concentration required for >= 3 log10 CFU/ml reduction in viable bacteria in sodium phosphate buffer at pH 7.4 after 1.5 hrs by liquid microdilution assay; assay type: functional; summary of the method: as §1
Pseudomonas aeruginosa [4] = test: Bactericidal activity against Pseudomonas aeruginosa isolate 1 with AMP-CFZ-CIP-CTX-CXM-GEN-LVX-SXT-TET resistance phenotype assessed as concentration required for >= 3 log10 CFU/ml reduction in viable bacteria in 20% heat-inactivated human serum after 1.5 hrs by liquid microdilution assay; assay type: functional; summary of the method: as §2
Enterococcus faecium [5] = test: Bactericidal activity against Enterococcus faecium isolate 5 with AMP-AMC-CIP-CLI-ERY-GEN-KAN-LVX-SXT-TEC-VAN resistance phenotype assessed as concentration required for >= 3 log10 CFU/ml reduction in viable bacteria in sodium phosphate buffer at pH 7.4 after 1.5 hrs by liquid microdilution assay; assay type: functional; summary of the method: as §1
Staphylococcus aureus [6] = test: Bactericidal activity against Staphylococcus aureus isolate 1 with AMC-AMP-CIP-ERY-GEN-OXA-RIF resistance phenotype assessed as concentration required for >= 3 log10 CFU/ml reduction in viable bacteria in sodium phosphate buffer at pH 7.4 after 1.5 hrs by liquid microdilution assay; assay type: functional; summary of the method: as §1
[7] = test system: Stenotrophomonas maltophilia; test: Bactericidal activity against Stenotrophomonas maltophilia isolate 2 with AMK-CIP-CTX-IPM-MEM-SAM-TZP resistance phenotype assessed as concentration required for >= 3 log10 CFU/ml reduction in viable bacteria in sodium phosphate buffer at pH 7.4 after 1.5 hrs by liquid microdilution assay; assay type: functional; summary of the method: as §1
Acinetobacter baumannii [8] = test: Bactericidal activity against Acinetobacter baumannii isolate 2 with AMP-CFZ-CIP-LVX-PIP-SXT resistance phenotype assessed as concentration required for >= 3 log10 CFU/ml reduction in viable bacteria in sodium phosphate buffer at pH 7.4 after 1.5 hrs by liquid microdilution assay; assay type: functional; summary of the method: as §1
Acinetobacter baumannii [9] = test: Bactericidal activity against Acinetobacter baumannii isolate 3 with AMP-AMC-CFZ-CIP-IPM-SXT-TET-TOB resistance phenotype assessed as concentration required for >= 3 log10 CFU/ml reduction in viable bacteria in 40% heat-inactivated human serum after 1.5 hrs by liquid microdilution assay; assay type: functional; summary of the method: as §2
Enterococcus faecium [10] = test: Antimicrobial activity against Enterococcus faecium isolate 3 with AMP-CIP-CTX-ERY-GEN-LVX-SXT-TEC-VAN resistance phenotype at bactericidal concentration within 30 mins; assay type: functional, organism-based
Summary of the method: (§3)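 Time-kill in 10 mM sodium phosphate buffer, pH 7.4: 1 × 10^7 CFU/ml mid-log clinical isolate (10 μl) exposed at 37°C to peptide at the 1.5-h bactericidal concentration or twofold that, in 100 μl. Samples taken from 2 min onward, plated on tryptone soy agar, CFU counted after 24 h at 37°C. Killing taken as ≥3 log10 CFU/ml drop.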

Staphylococcus aureus [11] = test: Bactericidal activity against Staphylococcus aureus isolate 3 with AMC-AMP-CIP-ERY-GEN-LVX-OXA resistance phenotype assessed as concentration required for >= 3 log10 CFU/ml reduction in viable bacteria in sodium phosphate buffer at pH 7.4 after 1.5 hrs by liquid microdilution assay; assay type: functional; summary of the method: as §1
Pseudomonas aeruginosa [12] = test: Antimicrobial activity against Pseudomonas aeruginosa isolate 1 with AMP-CFZ-CIP-CTX-CXM-GEN-LVX-SXT-TET resistance phenotype at twofold bactericidal concentration after 10 to 30 mins by time kill assay; assay type: functional, organism-based; summary of the method: as §3
Enterococcus faecium [13] = test: Antimicrobial activity against Enterococcus faecium isolate 3 with AMP-CIP-CTX-ERY-GEN-LVX-SXT-TEC-VAN resistance phenotype assessed as time to kill at twofold the bactericidal concentration; assay type: functional, organism-based; summary of the method: as §3
[14] = test system: Stenotrophomonas maltophilia; test: Bactericidal activity against Stenotrophomonas maltophilia isolate 1 with AMK-CIP-CTX-IPM-MEM-SAM-TZP resistance phenotype assessed as concentration required for >= 3 log10 CFU/ml reduction in viable bacteria in sodium phosphate buffer at pH 7.4 after 1.5 hrs by liquid microdilution assay; assay type: functional; summary of the method: as §1
Pseudomonas aeruginosa [15] = test: Bactericidal activity against Pseudomonas aeruginosa isolate 1 with AMP-CFZ-CIP-CTX-CXM-GEN-LVX-SXT-TET resistance phenotype assessed as concentration required for >= 3 log10 CFU/ml reduction in viable bacteria in 40% heat-inactivated human serum after 1.5 hrs by liquid microdilution assay; assay type: functional; summary of the method: as §2
Enterococcus faecium [16] = test: (§4) Bactericidal activity against Enterococcus faecium isolate 3 with AMP-CIP-CTX-ERY-GEN-LVX-SXT-TEC-VAN resistance phenotype assessed as concentration required for >= 3 log10 CFU/ml reduction in viable bacteria in sodium phosphate buffer at pH 7.4 after 1.5 hrs by liquid microdilution assay; assay type: functional; summary of the method: as §1
Enterococcus faecium [17] = test: as §4, with “isolate 6” for “isolate 3”, “with AMP-AMC-CLI-CRO-CTX-CIP-ERY-GEN-KAN-LVX-SXT-VAN” for “with AMP-CIP-CTX-ERY-GEN-LVX-SXT-TEC-VAN”; assay type: functional; summary of the method: as §1
[18] = test system: Stenotrophomonas maltophilia; test: Antimicrobial activity against Stenotrophomonas maltophilia isolate 2 with AMK-CIP-CTX-IPM-MEM-SAM-TZP resistance phenotype assessed as assessed as time to kill at twofold bactericidal concentration; assay type: functional; summary of the method: as §3
Acinetobacter baumannii [19] = test: Bactericidal activity against Acinetobacter baumannii isolate 3 with AMP-AMC-CFZ-CIP-IPM-SXT-TET-TOB resistance phenotype assessed as concentration required for >= 3 log10 CFU/ml reduction in viable bacteria in sodium phosphate buffer at pH 7.4 after 1.5 hrs by liquid microdilution assay; assay type: functional; summary of the method: as §1
[20] = test system: Stenotrophomonas maltophilia; test: Bactericidal activity against Stenotrophomonas maltophilia isolate 2 with AMK-CIP-CTX-IPM-MEM-SAM-TZP resistance phenotype assessed as concentration required for >= 3 log10 CFU/ml reduction in viable bacteria in 20% heat-inactivated human serum after 1.5 hrs by liquid microdilution assay; assay type: functional; summary of the method: as §2
Enterococcus faecium [21] = test: Bactericidal activity against Enterococcus faecium isolate 3 with AMP-CIP-CTX-ERY-GEN-LVX-SXT-TEC-VAN resistance phenotype assessed as concentration required for >= 3 log10 CFU/ml reduction in viable bacteria in 20% heat-inactivated human serum after 1.5 hrs by liquid microdilution assay; assay type: functional; summary of the method: as §2

H-GIFSKLAGKKLKNLLISG-NH2
Activity (Staphylococcus aureus [1]): 16 µM | Activity (Staphylococcus aureus [2]): 64 µM | Activity (Pseudomonas aeruginosa [3]): 0.5 µM | Activity (Pseudomonas aeruginosa [4]): 4 µM | Activity (Enterococcus faecium [5]): 2 µM | Activity (Staphylococcus aureus [6]): 32 µM | Activity [7]: 0.5 µM | Activity (Acinetobacter baumannii [8]): 0.5 µM | Activity (Acinetobacter baumannii [9]): 32 µM | Activity (Enterococcus faecium [10]): inactive | Activity (Staphylococcus aureus [11]): 8 µM | Activity (Pseudomonas aeruginosa [12]): Active | Activity (Enterococcus faecium [13]): inactive | Activity [14]: 0.5 µM | Activity (Pseudomonas aeruginosa [15]): 128 µM | Activity (Enterococcus faecium [16]): 2 µM | Activity (Enterococcus faecium [17]): 2 µM | Time [18]: 2 min | Activity (Acinetobacter baumannii [19]): 1 µM | Activity [20]: 8 µM | Activity (Enterococcus faecium [21]): 32 µM
